The subject of data set [1] is children with ASD. Conditions: 4-wk intranasal AVP treatment, pilot clinical trial; cited from earlier work.
Data set [2] deals with low-social male rhesus monkeys. Nature of the data set: Face recognition memory, visual paired comparison task. The data set is classed as in vivo, rhesus macaques (Macaca mulatta). A digest of the protocol:
(§1)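 Young adult males trained to breathe via mask-attached nebulizer until 2 min 40 s cumulative breathing. Dosed 0, 25 or 50 IU AVP per 1 mL in 0.4% 4-chlorobutanol/0.9% NaCl vehicle (vehicle as placebo), modified Latin square order, blinded, ≥1-week washout, 0900 dosing. Unique stimulus sets per dose on monitor. Looks +1 each; ln(novel/familiar) analysed by repeated-measures REML mixed model.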

For data set [3], the system named is low-social male rhesus monkeys. The data set is classed as in vivo, rhesus macaques (Macaca mulatta). Particulars: N = 8. A digest of the protocol: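 Low-social males habituated and given refresher mask training; next day nebulized at 0900 with 0, 25 or 50 IU per 1 mL (diluent placebo), order by modified Latin square, one-week washout. From 30 min post-dose, viewed on a monitor 61 cm from the cage videos of an unfamiliar adult male showing affiliative or aggressive behavior, interspersed with neutral nonsocial bouts, with a unique stimulus set per dose.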

A short description of data set [4]: Pharmacokinetics of nebulized AVP: plasma AVP levels. Type of data set: in vivo, rhesus macaques (Macaca mulatta). Conditions: N = 4, ELISA. The gist of the method:
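Nebulized through a face mask for 2 min 40 s of cumulative breathing at 0900 (0, 25 or 50 IU per 1 mL; diluent vehicle as placebo). Sedated with dexmedetomidine/ketamine 20 min later. Femoral blood sampled at two of 30/60/90/120 min, on EDTA, spun 1600×g 4 °C 15 min. Plasma extracted, nitrogen-dried, reconstituted, enzyme immunoassay in duplicate, expressed as ratio to the matched placebo timepoint. Washout ≥1 week.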

Data set [5] has as its system low-social male rhesus monkeys. Nature of the data set: Object recognition memory, visual paired comparison task. Type of data set: in vivo, rhesus macaques (Macaca mulatta). Conditions: nebulized AVP (25 and 50 IU pooled) vs placebo, within-subjects, N = 8, testing began 30 min after nebulization. A digest of the protocol:
as §1

Data set [6] in a line: Pharmacokinetics of nebulized AVP: cisternal CSF AVP levels. The data set is classed as in vivo, rhesus macaques (Macaca mulatta). Particulars: N = 4, ELISA. A digest of the protocol: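 Same blinded nebulization at 0900. Sedation with dexmedetomidine (0.015 to 0.075 mg/kg) plus ketamine (5 to 30 mg/kg) at 20 min. Paired cisternal CSF and femoral venous blood sampled at two timepoints per session (30/90 or 60/120 min). Blood-contaminated CSF excluded. Unextracted CSF run by enzyme immunoassay in duplicate. Values given as ratio to matched placebo timepoint, log-transformed, REML mixed model.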
On the technique in general: ELISA stands for enzyme-linked immunosorbent assay.

For data set [7], the system named is people with ASD. Conditions: multisite clinical trial; cited from earlier work.
[8] abbreviates: nebulized AVP (25 and 50 IU pooled) vs placebo, within-subjects.
[9] abbreviates: nebulized 25 or 50 IU AVP, 30, 60, 90, 120 min postnebulization.

As for `NC(=O)CC[C@@H]1NC(=O)[C@H](Cc2ccccc2)NC(=O)[C@H](Cc2ccc(O)cc2)NC(=O)[C@@H](N)CSSC[C@@H](C(=O)N2CCC[C@H]2C(=O)N[C@@H](CCCN=C(N)N)C(=O)NCC(N)=O)NC(=O)[C@H](CC(N)=O)NC1=O` [AVP, [ARG8]-vasopressin], in data set [1], the “social abilities in children with ASD” value is “improves empathic accuracy, facial emotion recognition, and social abilities”. In addition, the “face recognition memory (ratio of looks to novel versus familiar faces)” value in data set [2] (nebulized AVP (25 and 50 IU pooled) vs placebo, within-subjects, N = 8, testing began 30 min after nebulization) was “rescued”. For the same compound, the “recognition memory findings, 25 IU vs 50 IU AVP dose” value in data set [2] (nebulized AVP, faces and objects, N = 8) was “did not differ between the 25 and 50 IU AVP doses”. Moreover, in data set [3] (setting [8]), the “affiliative response rate to conspecific aggressive cues” value is recorded as “no treatment-related difference”, the “affiliative responses to conspecific affiliative communication cues” value is given as “reciprocated affiliative communication cues with species-typical affiliative responses” and the “aggressive responses to conspecific aggressive or affiliative overtures” value was “did not increase”. Also, in data set [3] (nebulized AVP), the “affiliative response findings, 25 IU vs 50 IU AVP dose” value is “did not differ between the 25 and 50 IU AVP doses”; the “aggressive response findings, 25 IU vs 50 IU AVP dose” value is “did not differ between the 25 and 50 IU AVP doses”. In addition, the “plasma AVP levels following AVP nebulization relative to placebo, time course” value in data set [4] (setting [9]) was “quadratic rise and fall”. In addition, in data set [4] (nebulized AVP), the “plasma AVP level effect, 50 IU vs 25 IU dose” value is recorded as “consistently stronger in the 50 IU AVP dose compared to the 25 IU dose”. In data set [5], the “object recognition memory (ratio of looks to novel versus familiar objects)” value is on record as “did not differ between treatment conditions”. Further, the “cisternal CSF AVP levels following AVP nebulization relative to placebo, time course” value in data set [6] (setting [9]) is listed as “progressive linear increase”. For the same compound, the “CSF AVP level effect, 50 IU vs 25 IU dose” value in data set [6] (nebulized AVP) is listed as “consistently stronger in the 50 IU AVP dose compared to the 25 IU AVP dose”.
On to oxytocin [OXT], for which the “core behavioral symptoms in people with ASD” value in data set [7] is “neither balovaptan [an AVPR1A antagonist ([49])], nor OXT ([50]), improve core behavioral symptoms”.
Turning to `CN1Cc2cc(Cl)ccc2-n2c(nnc2[C@H]2CC[C@H](Oc3ccccn3)CC2)C1` [balovaptan], the “core behavioral symptoms in people with ASD” value in data set [7] is “neither balovaptan [an AVPR1A antagonist ([49])], nor OXT ([50]), improve core behavioral symptoms”.

The values above are taken from paper PMC11626171 (Proceedings of the National Academy of Sciences of the …, 2024).
